Activity data for two molecules are collected here from ChEMBL document CHEMBL1157912, “Impact of nature and length of linker incorporated in agonists on toll-like receptor 9-mediated immune responses” (J Med Chem, 2010).

In experiment [1] the target is T1, Toll-like receptor 9 (Homo sapiens) (UniProt Q9NR96).
T1 sequence (whole entry): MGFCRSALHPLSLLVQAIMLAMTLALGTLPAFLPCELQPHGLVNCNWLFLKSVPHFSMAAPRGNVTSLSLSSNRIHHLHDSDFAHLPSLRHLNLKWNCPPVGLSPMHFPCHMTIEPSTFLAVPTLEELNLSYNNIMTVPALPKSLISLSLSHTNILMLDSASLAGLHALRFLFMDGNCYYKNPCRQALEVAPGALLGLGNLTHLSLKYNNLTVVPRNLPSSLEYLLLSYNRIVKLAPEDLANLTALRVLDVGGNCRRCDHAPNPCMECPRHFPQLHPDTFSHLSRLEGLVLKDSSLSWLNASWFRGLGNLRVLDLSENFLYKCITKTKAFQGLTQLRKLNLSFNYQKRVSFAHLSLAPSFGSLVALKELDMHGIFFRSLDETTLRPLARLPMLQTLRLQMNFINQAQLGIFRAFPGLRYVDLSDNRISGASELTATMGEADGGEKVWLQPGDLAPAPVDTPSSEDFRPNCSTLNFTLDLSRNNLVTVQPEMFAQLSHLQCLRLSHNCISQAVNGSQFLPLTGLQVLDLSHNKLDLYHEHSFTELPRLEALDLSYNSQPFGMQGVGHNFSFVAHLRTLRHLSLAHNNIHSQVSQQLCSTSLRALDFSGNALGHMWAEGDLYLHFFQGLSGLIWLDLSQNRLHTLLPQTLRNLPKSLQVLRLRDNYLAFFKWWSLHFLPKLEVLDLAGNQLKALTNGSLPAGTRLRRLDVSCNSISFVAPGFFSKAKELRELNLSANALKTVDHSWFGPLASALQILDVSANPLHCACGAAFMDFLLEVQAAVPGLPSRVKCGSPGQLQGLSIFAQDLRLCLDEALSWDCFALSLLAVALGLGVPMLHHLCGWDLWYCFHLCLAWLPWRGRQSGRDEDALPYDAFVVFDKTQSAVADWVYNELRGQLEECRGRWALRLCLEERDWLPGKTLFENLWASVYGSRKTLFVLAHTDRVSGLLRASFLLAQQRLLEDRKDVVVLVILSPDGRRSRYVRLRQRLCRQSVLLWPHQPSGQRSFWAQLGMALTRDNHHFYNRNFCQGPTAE
Nature of the experiment: Induction of TLR9-mediated immune stimulation in human PBMC assessed as MCP1 production at 2 ug/ml after 24 hrs by luminex multiplex assay (RVb = 0.08 +/- 0.02 ng/ml).

In experiment [2] the target is T1, Toll-like receptor 9 (Homo sapiens). Nature of the experiment: Induction of TLR9-mediated immune stimulation in human PBMC assessed as IL2R production at 2 ug/ml after 24 hrs by luminex multiplex assay (RVb = 0.02 +/- 0.01 ng/ml).
The target is the same in experiment [3]. Description: Induction of TLR9-mediated human B cell proliferation assessed as [3H]thymidine uptake after 56 hrs by scintillation counting. The procedure, abridged:
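B cells were purified from human PBMCs (healthy volunteers), about 1 × 10⁵ cells, and stimulated with various agonist concentrations for 56 h. Cells were then pulsed with 0.75 μCi [³H]-thymidine and harvested 16 h later. Incorporation was counted by scintillation and reported as cpm.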

The target is the same in experiment [4]. Description: Induction of TLR9-mediated immune stimulation in human PBMC assessed as IP10 production at 10 ug/ml after 24 hrs by luminex multiplex assay (RVb = 0.00 ng/ml).
For experiment [5] the target is unchanged. Nature of the experiment: Induction of TLR9-mediated immune stimulation in human PBMC assessed as MIP1alpha production at 10 ug/ml after 24 hrs by luminex multiplex assay (RVb = 0.01 ng/ml).
For experiment [6] the target is unchanged. Nature of the experiment: Induction of TLR9-mediated immune stimulation in human PBMC assessed as IL1Ralpha production at 10 ug/ml after 24 hrs by luminex multiplex assay (RVb = 0.12 +/- 0.03 ng/ml).
The target is the same in experiment [7]. Description: Induction of TLR9-mediated immune stimulation in human PBMC assessed as IL6 production at 2 ug/ml after 24 hrs by luminex multiplex assay (RVb = 0.01 ng/ml).
Experiment [8] has as its target T2, Toll-like receptor 9 (Mus musculus) (UniProt Q9EQU3).
T2 sequence (whole entry): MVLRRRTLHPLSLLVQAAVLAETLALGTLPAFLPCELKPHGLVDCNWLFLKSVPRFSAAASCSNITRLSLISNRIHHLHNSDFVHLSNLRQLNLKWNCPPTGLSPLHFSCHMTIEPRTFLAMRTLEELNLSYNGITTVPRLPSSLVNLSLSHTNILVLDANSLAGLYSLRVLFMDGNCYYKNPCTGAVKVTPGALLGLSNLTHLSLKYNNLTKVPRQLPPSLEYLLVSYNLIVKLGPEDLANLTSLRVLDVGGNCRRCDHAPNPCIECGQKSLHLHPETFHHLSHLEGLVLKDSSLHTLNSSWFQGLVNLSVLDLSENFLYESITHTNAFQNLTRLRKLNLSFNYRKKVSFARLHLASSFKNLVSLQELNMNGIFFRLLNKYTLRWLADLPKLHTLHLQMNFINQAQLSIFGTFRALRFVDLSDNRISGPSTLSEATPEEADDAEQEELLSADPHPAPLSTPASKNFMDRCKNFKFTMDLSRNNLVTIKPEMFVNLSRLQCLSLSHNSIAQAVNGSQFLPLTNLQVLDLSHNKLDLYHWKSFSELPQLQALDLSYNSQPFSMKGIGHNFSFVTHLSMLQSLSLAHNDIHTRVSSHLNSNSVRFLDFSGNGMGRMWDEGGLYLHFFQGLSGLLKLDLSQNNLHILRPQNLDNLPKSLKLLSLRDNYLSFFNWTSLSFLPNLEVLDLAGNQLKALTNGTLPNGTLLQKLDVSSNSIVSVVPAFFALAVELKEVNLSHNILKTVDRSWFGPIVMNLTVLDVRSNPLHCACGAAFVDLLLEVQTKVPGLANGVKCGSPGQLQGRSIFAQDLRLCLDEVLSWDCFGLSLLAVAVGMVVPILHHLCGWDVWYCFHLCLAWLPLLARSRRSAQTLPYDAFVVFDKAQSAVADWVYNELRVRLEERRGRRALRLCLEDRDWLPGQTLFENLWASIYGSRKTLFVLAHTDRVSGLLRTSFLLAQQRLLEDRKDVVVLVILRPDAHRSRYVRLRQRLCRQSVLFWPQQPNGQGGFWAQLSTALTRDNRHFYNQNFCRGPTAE
Description: Induction of TLR9-mediated IL12 production in C57BL/6 mouse spleen cells after 24 hrs by ELISA. The experiment is classed as cell-based. The procedure, abridged: (§1)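 C57BL/6 mouse spleen cells were cultured with agonists at 0.1, 0.3, 1, 3 and 10 μg/mL for 24 h. Secreted IL-12 and IL-6 in the supernatants were measured by ELISA. Values are averages of triplicate wells from one representative of at least two independent experiments.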
(In general: An ELISA detects its analyte on a solid surface through an enzyme-linked reagent.)

The target of experiment [9] is T2, Toll-like receptor 9 (Mus musculus). Nature of the experiment: Induction of TLR9-mediated IL6 production in C57BL/6 mouse spleen cells after 24 hrs by ELISA. The experiment is classed as cell-based. In short, it runs like this:
as §1

For experiment [10], the target named is T1, Toll-like receptor 9 (Homo sapiens). Nature of the experiment: Induction of TLR9-mediated immune stimulation in human PBMC assessed as IL12 production at 10 ug/ml after 24 hrs by luminex multiplex assay (RVb = 0.00 ng/ml).

Take `Cc1cn([C@H]2C[C@H](OCC(O)COP(=O)(S)O[C@H]3C[C@H](n4cc(C)c(=O)[nH]c4=O)O[C@@H]3COP(=O)(S)O[C@H]3[C@@H](O)[C@H](n4ccc(N)nc4=O)O[C@@H]3COP(=O)(S)O[C@H]3C[C@H](n4cc(C)c(=O)[nH]c4=O)O[C@@H]3COP(=O)(S)O[C@H]3C[C@H](n4cc(C)c(=O)[nH]c4=O)O[C@@H]3COP(=O)(S)O[C@H]3C[C@H](n4ccc5c(=O)[nH]c(N)nc54)O[C@@H]3COP(=O)(S)O[C@H]3[C@@H](O)[C@H](n4ccc(N)nc4=O)O[C@@H]3COP(=O)(S)O[C@H]3C[C@H](n4cc(C)c(=O)[nH]c4=O)O[C@@H]3COP(=O)(S)O[C@H]3[C@@H](O)[C@H](n4cnc5c(=O)[nH]c(N)nc54)O[C@@H]3COP(=O)(S)O[C@H]3C[C@H](n4cc(C)c(=O)[nH]c4=O)O[C@@H]3COP(=O)(S)O[C@H]3[C@@H](O)[C@H](n4ccc(N)nc4=O)O[C@@H]3COP(=O)(S)O[C@H]3C[C@H](n4cc(C)c(=O)[nH]c4=O)O[C@@H]3CO)[C@@H](COP(=O)(S)O[C@H]3[C@@H](O)[C@H](n4ccc(N)nc4=O)O[C@@H]3COP(=O)(S)O[C@H]3C[C@H](n4cc(C)c(=O)[nH]c4=O)O[C@@H]3COP(=O)(S)O[C@H]3C[C@H](n4cc(C)c(=O)[nH]c4=O)O[C@@H]3COP(=O)(S)O[C@H]3C[C@H](n4ccc5c(=O)[nH]c(N)nc54)O[C@@H]3COP(=O)(S)O[C@H]3[C@@H](O)[C@H](n4ccc(N)nc4=O)O[C@@H]3COP(=O)(S)O[C@H]3C[C@H](n4cc(C)c(=O)[nH]c4=O)O[C@@H]3COP(=O)(S)O[C@H]3[C@@H](O)[C@H](n4cnc5c(=O)[nH]c(N)nc54)O[C@@H]3COP(=O)(S)O[C@H]3C[C@H](n4cc(C)c(=O)[nH]c4=O)O[C@@H]3COP(=O)(S)O[C@H]3[C@@H](O)[C@H](n4ccc(N)nc4=O)O[C@@H]3COP(=O)(S)O[C@H]3C[C@H](n4cc(C)c(=O)[nH]c4=O)O[C@@H]3CO)O2)c(=O)[nH]c1=O` (stereo not given in full): the Activity is 0.46 ng/mL in experiment [1]; 0.06 ng/mL in experiment [2]; “Dose-dependent effect” in [3]; 0.01 ng/mL in experiment [4]; 0.37 ng/mL in [5]; 81.7 ng/mL in experiment [6]. For the same molecule, the Activity was 0.36 ng/mL in experiment [7], “Dose-dependent effect” in [8], “Dose-dependent effect” in experiment [9] and 0.17 ng/mL in experiment [10].
For `Cc1cn([C@H]2C[C@H](OCCC(O)CCOP(=O)(S)O[C@H]3C[C@H](n4cc(C)c(=O)[nH]c4=O)O[C@@H]3COP(=O)(S)O[C@H]3[C@@H](O)[C@H](n4ccc(N)nc4=O)O[C@@H]3COP(=O)(S)O[C@H]3C[C@H](n4cc(C)c(=O)[nH]c4=O)O[C@@H]3COP(=O)(S)O[C@H]3C[C@H](n4cc(C)c(=O)[nH]c4=O)O[C@@H]3COP(=O)(S)O[C@H]3C[C@H](n4ccc5c(=O)[nH]c(N)nc54)O[C@@H]3COP(=O)(S)O[C@H]3[C@@H](O)[C@H](n4ccc(N)nc4=O)O[C@@H]3COP(=O)(S)O[C@H]3C[C@H](n4cc(C)c(=O)[nH]c4=O)O[C@@H]3COP(=O)(S)O[C@H]3[C@@H](O)[C@H](n4cnc5c(=O)[nH]c(N)nc54)O[C@@H]3COP(=O)(S)O[C@H]3C[C@H](n4cc(C)c(=O)[nH]c4=O)O[C@@H]3COP(=O)(S)O[C@H]3[C@@H](O)[C@H](n4ccc(N)nc4=O)O[C@@H]3COP(=O)(S)O[C@H]3C[C@H](n4cc(C)c(=O)[nH]c4=O)O[C@@H]3CO)[C@@H](COP(=O)(S)O[C@H]3[C@@H](O)[C@H](n4ccc(N)nc4=O)O[C@@H]3COP(=O)(S)O[C@H]3C[C@H](n4cc(C)c(=O)[nH]c4=O)O[C@@H]3COP(=O)(S)O[C@H]3C[C@H](n4cc(C)c(=O)[nH]c4=O)O[C@@H]3COP(=O)(S)O[C@H]3C[C@H](n4ccc5c(=O)[nH]c(N)nc54)O[C@@H]3COP(=O)(S)O[C@H]3[C@@H](O)[C@H](n4ccc(N)nc4=O)O[C@@H]3COP(=O)(S)O[C@H]3C[C@H](n4cc(C)c(=O)[nH]c4=O)O[C@@H]3COP(=O)(S)O[C@H]3[C@@H](O)[C@H](n4cnc5c(=O)[nH]c(N)nc54)O[C@@H]3COP(=O)(S)O[C@H]3C[C@H](n4cc(C)c(=O)[nH]c4=O)O[C@@H]3COP(=O)(S)O[C@H]3[C@@H](O)[C@H](n4ccc(N)nc4=O)O[C@@H]3COP(=O)(S)O[C@H]3C[C@H](n4cc(C)c(=O)[nH]c4=O)O[C@@H]3CO)O2)c(=O)[nH]c1=O` (stereo not given in full), the Activity in [1] is 0.25 ng/mL; in experiment [2], 0.03 ng/mL; in experiment [3] it was “Dose-dependent effect”; in experiment [4] it was 0.02 ng/mL; in experiment [5], 0.17 ng/mL; in [6], 63 ng/mL. Further, the Activity in experiment [7] is 0.31 ng/mL; in experiment [8], “Dose-dependent effect”; in experiment [9] it was “Dose-dependent effect”; in experiment [10] it was 0.17 ng/mL.
